Laboratory results from ChEMBL document CHEMBL2396597, “Synthesis and evaluation of novel orally active p53-MDM2 interaction inhibitors” (Bioorg Med Chem, 2013).

Assays:
[1] = Metabolic stability in mouse liver microsomes assessed as compound remaining at 1 uM after 30 mins by LC-MS/MS analysis; assay type: ADME, Microsome; details: read-out: Stability
Outline: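 Compound at 1 μM final was incubated with mouse hepatic microsomes (0.5 mg/mL protein) in sodium phosphate buffer pH 7.4 at 37°C. Reaction was started with an NADPH-generating system and stopped with MeOH after 30 min. Samples were centrifuged, and loss of parent was measured by LC-MS/MS as % remaining.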

[2] = Plasma concentration in NOD/SCID mouse at 100 mg/kg, po measured at 4 hrs; assay type: ADME, organism-based; parameters: dose 100 mg/kg, route oral
[3] = Plasma concentration in NOD/SCID mouse at 100 mg/kg, po measured at 1 hr; assay type: ADME, organism-based; parameters: dose 100 mg/kg, route oral
[4] = Drug uptake in tumor of NOD/SCID mouse xenografted with human MV4-11 cells at 100 mg/kg, po measured at 1 hr by LC-MS/MS analysis; assay type: ADME, organism-based, Neoplasm; parameters: dose 100 mg/kg, route oral; details: read-out: Drug uptake
Outline: (§1)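 Tumor-bearing mice were given 100 mg/kg orally, suspended in Japanese Pharmacopoeia First Fluid (pH 1.2). Tumors were collected at 1, 2, 4, 6 and 24 h after dosing and homogenized. Tumor drug concentration was quantified by LC/MS/MS on an ODS column.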

[5] = Drug uptake in tumor of NOD/SCID mouse xenografted with human MV4-11 cells at 100 mg/kg, po measured at 4 hrs by LC-MS/MS analysis; assay type: ADME, organism-based, Neoplasm; parameters: dose 100 mg/kg, route oral; details: read-out: Drug uptake; outline: as §1
[6] = Plasma concentration in NOD/SCID mouse at 100 mg/kg, po measured at 2 hrs; assay type: ADME, organism-based; parameters: dose 100 mg/kg, route oral
[7] = Plasma concentration in NOD/SCID mouse at 100 mg/kg, po measured at 24 hrs; assay type: ADME, organism-based; parameters: dose 100 mg/kg, route oral
[8] = Drug uptake in tumor of NOD/SCID mouse xenografted with human MV4-11 cells at 100 mg/kg, po measured at 2 hrs by LC-MS/MS analysis; assay type: ADME, organism-based, Neoplasm; parameters: dose 100 mg/kg, route oral; details: read-out: Drug uptake; outline: as §1
[9] = Plasma concentration in NOD/SCID mouse at 100 mg/kg, po measured at 6 hrs; assay type: ADME, organism-based; parameters: dose 100 mg/kg, route oral
[10] = AUC in NOD/SCID mouse at 100 mg/kg, po; assay type: ADME, organism-based; parameters: dose 100 mg/kg, route oral; details: plasma
[11] = Drug uptake in tumor of NOD/SCID mouse xenografted with human MV4-11 cells at 100 mg/kg, po measured at 6 hrs by LC-MS/MS analysis; assay type: ADME, organism-based, Neoplasm; parameters: dose 100 mg/kg, route oral; details: read-out: Drug uptake; outline: as §1
[12] = Drug uptake in tumor of NOD/SCID mouse xenografted with human MV4-11 cells at 100 mg/kg, po measured at 24 hrs by LC-MS/MS analysis; assay type: ADME, organism-based, Neoplasm; parameters: dose 100 mg/kg, route oral; details: read-out: Drug uptake; outline: as §1

CC(C)C1=C(C(=O)N2CCC[C@H]2C(=O)N(C)C)SC2=N[C@@](C)(c3ccc(Cl)cc3)[C@@H](c3ccc(Cl)cc3)N21
remaining at 0.5 h, 1 µM [1]: 9%

CC(=O)N1CCN(C(=O)[C@@H]2CC[C@@H](C)N2C(=O)C2=C(C(C)C)N3C(=N[C@@](C)(c4ccc(Cl)cc4)[C@H]3c3ccc(Cl)cc3)S2)C[C@H]1C
remaining at 0.5 h, 1 µM [1]: 55%

CC(=O)N1CCN(C(=O)[C@@H]2CC[C@@H](C)N2C(=O)C2=C(C(C)C)N3C(=N[C@@](C)(c4ccc(Cl)cc4)[C@H]3c3ccc(Cl)cc3)S2)C[C@@H]1C
remaining at 0.5 h, 1 µM [1]: 65%

CC(C)C1=C(C(=O)N2[C@H](C)CC[C@H]2C(=O)N2CCN(C)C(C)(C)C2)SC2=N[C@@](C)(c3ccc(Cl)cc3)[C@@H](c3ccc(Cl)cc3)N21
remaining at 0.5 h, 1 µM [1]: 84%

CC[C@@H]1CC[C@@H](C(=O)N2CCN(C)[C@H](C)C2)N1C(=O)C1=C(C(C)C)N2C(=N[C@@](C)(c3ccc(Cl)cc3)[C@H]2c2ccc(Cl)cc2)S1
remaining at 0.5 h, 1 µM [1]: 76%

CC[C@@H]1CC[C@@H](C(=O)N2CCN(C)[C@@H](C)C2)N1C(=O)C1=C(C(C)C)N2C(=N[C@@](C)(c3ccc(Cl)cc3)[C@H]2c2ccc(Cl)cc2)S1
remaining at 0.5 h, 1 µM [1]: 69%

CC[C@@H]1CC[C@@H](C(=O)N2CCN(C(C)=O)[C@H](C)C2)N1C(=O)C1=C(C(C)C)N2C(=N[C@@](C)(c3ccc(Cl)cc3)[C@H]2c2ccc(Cl)cc2)S1
concentration at 4 h [2]: 46400 ng/mL | remaining at 0.5 h, 1 µM [1]: 59% | concentration at 1 h [3]: 59600 ng/mL | concentration at 1 h [4]: 31500 ng/mL | concentration at 4 h [5]: 31200 ng/mL | concentration at 2 h [6]: 68400 ng/mL | concentration at 24 h [7]: 100 ng/mL | concentration at 2 h [8]: 32700 ng/mL | concentration at 6 h [9]: 48200 ng/mL | AUC [10]: 737 µg·h/mL | concentration at 6 h [11]: 25200 ng/mL

CC[C@@H]1CC[C@@H](C(=O)N2CCN(C(C)=O)[C@@H](C)C2)N1C(=O)C1=C(C(C)C)N2C(=N[C@@](C)(c3ccc(Cl)cc3)[C@H]2c2ccc(Cl)cc2)S1
remaining at 0.5 h, 1 µM [1]: 54%

CC[C@@H]1CC[C@@H](C(=O)N2CCN(C(C)=O)CC2)N1C(=O)C1=C(C(C)C)N2C(=N[C@@](C)(c3ccc(Cl)cc3)[C@H]2c2ccc(Cl)cc2)S1
remaining at 0.5 h, 1 µM [1]: 38%

CC[C@@H]1CC[C@@H](C(=O)N2CCOCC2)N1C(=O)C1=C(C(C)C)N2C(=N[C@@](C)(c3ccc(Cl)cc3)[C@H]2c2ccc(Cl)cc2)S1
remaining at 0.5 h, 1 µM [1]: 6%

CC(C)C1=C(C(=O)N2[C@H](C)CC[C@H]2C(=O)N2CCN(C)[C@H](C)C2)SC2=N[C@@](C)(c3ccc(Cl)cc3)[C@@H](c3ccc(Cl)cc3)N21
concentration at 4 h [2]: 7500 ng/mL | remaining at 0.5 h, 1 µM [1]: 74% | concentration at 1 h [3]: 6900 ng/mL | concentration at 1 h [4]: 18900 ng/mL | concentration at 4 h [5]: 27900 ng/mL | concentration at 2 h [6]: 7800 ng/mL | concentration at 24 h [7]: 300 ng/mL | concentration at 24 h [12]: 4300 ng/mL | concentration at 2 h [8]: 23300 ng/mL | concentration at 6 h [9]: 5700 ng/mL | AUC [10]: 93.1 µg·h/mL | concentration at 6 h [11]: 27500 ng/mL

CC(C)C1=C(C(=O)N2[C@H](C)CC[C@H]2C(=O)N2CCN(C)[C@@H](C)C2)SC2=N[C@@](C)(c3ccc(Cl)cc3)[C@@H](c3ccc(Cl)cc3)N21
remaining at 0.5 h, 1 µM [1]: 63%

CC(C)C1=C(C(=O)N2[C@@H](C)CC[C@H]2C(=O)N(C)C)SC2=N[C@@](C)(c3ccc(Cl)cc3)[C@@H](c3ccc(Cl)cc3)N21
remaining at 0.5 h, 1 µM [1]: 39%

CC[C@H]1CC[C@@H](C(=O)N(C)C)N1C(=O)C1=C(C(C)C)N2C(=N[C@@](C)(c3ccc(Cl)cc3)[C@H]2c2ccc(Cl)cc2)S1
remaining at 0.5 h, 1 µM [1]: 47%

CC(C)C1=C(C(=O)N2[C@H](C)CC[C@H]2C(=O)N(C)C)SC2=N[C@@](C)(c3ccc(Cl)cc3)[C@@H](c3ccc(Cl)cc3)N21
remaining at 0.5 h, 1 µM [1]: 53%

CC[C@@H]1CC[C@@H](C(=O)N(C)C)N1C(=O)C1=C(C(C)C)N2C(=N[C@@](C)(c3ccc(Cl)cc3)[C@H]2c2ccc(Cl)cc2)S1
remaining at 0.5 h, 1 µM [1]: 70%

CC(C)C1=C(C(=O)N2[C@H](C)CC[C@H]2C(=O)N2CCN(C)CC2)SC2=N[C@@](C)(c3ccc(Cl)cc3)[C@@H](c3ccc(Cl)cc3)N21
remaining at 0.5 h, 1 µM [1]: 25%

CC(=O)N1CCN(C(=O)[C@@H]2CC[C@@H](C)N2C(=O)C2=C(C(C)C)N3C(=N[C@@](C)(c4ccc(Cl)cc4)[C@H]3c3ccc(Cl)cc3)S2)CC1
remaining at 0.5 h, 1 µM [1]: 13%

CC[C@@H]1CC[C@@H](C(=O)N2CCN(C)CC2)N1C(=O)C1=C(C(C)C)N2C(=N[C@@](C)(c3ccc(Cl)cc3)[C@H]2c2ccc(Cl)cc2)S1
remaining at 0.5 h, 1 µM [1]: 50%
